# Source: ChEMBL document CHEMBL5724801, “EUbOPEN Chemogenomics Library - Multiplex” (2024)
# Several values for one entry are separate records, joined by “and”; a condition that tells them apart may be missing. Equal values may be shown once.
# System: U2OS
# Test: Multiplex assay against U2OS
# Format: toxicity, cell-based
# Conditions: human
# How it was run: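 Hoechst33342, BioTracker Green Microtubule Cytoskeleton Dye, MitoTracker Red and Annexin V Alexa Fluor 680 were added to live cells at seeding, and imaging on a CQ1 microscope at 37°C and 5% CO2 followed compound addition. Gating by CellPathfinder machine learning separated cells into Hoechst high-intensity objects or normal cells, then normal cells into healthy, pyknosed or fragmented nuclei, then pyknosed cells into mitotic or apoptotic. Per cents of healthy-nucleus cells are reported for the tubulin, mitochondrial-mass and membrane-permeability phenotypes.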
# [1] = 12 h, 1 µM, compound concentration 1 uM
# [2] = 12 h, 10 µM, compound concentration 10 uM
# [3] = 24 h, 1 µM, compound concentration 1 uM
# [4] = 24 h, 10 µM, compound concentration 10 uM
# [5] = 48 h, 1 µM, compound concentration 1 uM
# [6] = 48 h, 10 µM, compound concentration 10 uM
smiles,measurement,setting,value
CCOC(=O)c1c(/C(C#N)=C\N)c2ccc(Cl)c(Cl)c2n1C,Population Apoptotic (%),[1],47.83% and 43.48%
same,Population Fragmented Nuclei (%),[1],0.85% and 4.7%
same,Population Healthy Nuclei (%),[1],89.38% and 79.87%
same,Population Hoechst High Intensity Objects (%),[1],0%
same,Population Membrane Permeable-Phenotype (%),[1],1.19% and 0.84%
same,Population Mitochondria Different-Phenotype (%),[1],0% and 5.88%
same,Population Mitotic Cells (%),[1],52.17% and 56.52%
same,Population Normal (%),[1],100%
same,Population Pyknosed Nuclei (%),[1],9.77% and 15.44%
same,Population Tubulin-Different-Phenotype (%),[1],0.95% and 0.84%
same,Population Apoptotic (%),[2],43.9% and 26.67%
same,Population Healthy Nuclei (%),[2],86.92% and 80.49%
same,Population Hoechst High Intensity Objects (%),[2],0%
same,Population Membrane Permeable-Phenotype (%),[2],0% and 3.64%
same,Population Mitochondria Different-Phenotype (%),[2],0% and 2.42%
same,Population Mitotic Cells (%),[2],56.1% and 73.33%
same,Population Normal (%),[2],100%
same,Population Pyknosed Nuclei (%),[2],11.17% and 7.32%
same,Population Tubulin-Different-Phenotype (%),[2],0.31% and 0%
same,Total Cell Count,[2],367 and 205
same,Population Apoptotic (%),[3],38.46% and 52.38%
same,Population Fragmented Nuclei (%),[3],0.82% and 3.3%
same,Population Healthy Nuclei (%),[3],90.7% and 85.16%
same,Population Hoechst High Intensity Objects (%),[3],0%
same,Population Membrane Permeable-Phenotype (%),[3],0.9% and 3.87%
same,Population Mitochondria Different-Phenotype (%),[3],0% and 2.58%
same,Population Mitotic Cells (%),[3],61.54% and 47.62%
same,Population Normal (%),[3],100%
same,Population Pyknosed Nuclei (%),[3],8.48% and 11.54%
same,Population Tubulin-Different-Phenotype (%),[3],1.62% and 1.29%
same,Population Apoptotic (%),[4],49.09% and 33.33%
same,Population Fragmented Nuclei (%),[4],1.8% and 9.69%
same,Population Healthy Nuclei (%),[4],87.17% and 84.5%
same,Population Hoechst High Intensity Objects (%),[4],0%
same,Population Membrane Permeable-Phenotype (%),[4],0.46% and 1.38%
same,Population Mitochondria Different-Phenotype (%),[4],0% and 1.38%
same,Population Mitotic Cells (%),[4],50.91% and 66.67%
same,Population Normal (%),[4],100%
same,Population Pyknosed Nuclei (%),[4],11.02% and 5.81%
same,Population Tubulin-Different-Phenotype (%),[4],0.92% and 0.46%
same,Total Cell Count,[4],499 and 258
same,Population Apoptotic (%),[5],46.46% and 70.83%
same,Population Fragmented Nuclei (%),[5],2.55% and 2.93%
same,Population Healthy Nuclei (%),[5],88.73% and 89.25%
same,Population Hoechst High Intensity Objects (%),[5],0%
same,Population Membrane Permeable-Phenotype (%),[5],0.6% and 3.28%
same,Population Mitochondria Different-Phenotype (%),[5],0% and 2.55%
same,Population Mitotic Cells (%),[5],53.54% and 29.17%
same,Population Normal (%),[5],100%
same,Population Pyknosed Nuclei (%),[5],8.71% and 7.82%
same,Population Tubulin-Different-Phenotype (%),[5],0.4% and 1.82%
same,Population Apoptotic (%),[6],37.84% and 47.83%
same,Population Fragmented Nuclei (%),[6],3.52% and 4.86%
same,Population Healthy Nuclei (%),[6],85.01% and 83.38%
same,Population Hoechst High Intensity Objects (%),[6],0%
same,Population Membrane Permeable-Phenotype (%),[6],1.09% and 0.92%
same,Population Mitochondria Different-Phenotype (%),[6],0% and 1.84%
same,Population Mitotic Cells (%),[6],62.16% and 52.17%
same,Population Normal (%),[6],100%
same,Population Pyknosed Nuclei (%),[6],11.48% and 11.76%
same,Population Tubulin-Different-Phenotype (%),[6],1.09% and 0%
same,Total Cell Count,[6],967 and 391
CCC(=N\O)/C(C)=C/c1ccc(F)cc1 [A-079],Population Apoptotic (%),[1],48.57% and 40.91%
same,Population Fragmented Nuclei (%),[1],1.07% and 0%
same,Population Healthy Nuclei (%),[1],91.47% and 83.94%
same,Population Hoechst High Intensity Objects (%),[1],0%
same,Population Membrane Permeable-Phenotype (%),[1],0.47% and 1.74%
same,Population Mitochondria Different-Phenotype (%),[1],0% and 11.3%
same,Population Mitotic Cells (%),[1],51.43% and 59.09%
same,Population Normal (%),[1],100%
same,Population Pyknosed Nuclei (%),[1],7.46% and 16.06%
same,Population Tubulin-Different-Phenotype (%),[1],0.47% and 1.74%
same,Population Apoptotic (%),[2],36.67% and 36.84%
same,Population Fragmented Nuclei (%),[2],3.39% and 2.96%
same,Population Healthy Nuclei (%),[2],88.14% and 82.96%
same,Population Hoechst High Intensity Objects (%),[2],0%
same,Population Membrane Permeable-Phenotype (%),[2],1.6% and 0.89%
same,Population Mitochondria Different-Phenotype (%),[2],0% and 4.46%
same,Population Mitotic Cells (%),[2],63.33% and 63.16%
same,Population Normal (%),[2],100%
same,Population Pyknosed Nuclei (%),[2],8.47% and 14.07%
same,Population Tubulin-Different-Phenotype (%),[2],0.64% and 0.89%
same,Total Cell Count,[2],354 and 135
same,Population Apoptotic (%),[3],36.36% and 42.86%
same,Population Fragmented Nuclei (%),[3],0.47% and 0.53%
same,Population Healthy Nuclei (%),[3],90.89% and 88.24%
same,Population Hoechst High Intensity Objects (%),[3],0%
same,Population Membrane Permeable-Phenotype (%),[3],0.86% and 1.82%
same,Population Mitochondria Different-Phenotype (%),[3],0% and 3.03%
same,Population Mitotic Cells (%),[3],63.64% and 57.14%
same,Population Normal (%),[3],100%
same,Population Pyknosed Nuclei (%),[3],8.63% and 11.23%
same,Population Tubulin-Different-Phenotype (%),[3],0.17% and 0.61%
same,Population Apoptotic (%),[4],43.18% and 38.1%
same,Population Fragmented Nuclei (%),[4],2.04% and 1.9%
same,Population Healthy Nuclei (%),[4],88.96% and 84.81%
same,Population Hoechst High Intensity Objects (%),[4],0%
same,Population Membrane Permeable-Phenotype (%),[4],0.46% and 2.99%
same,Population Mitochondria Different-Phenotype (%),[4],0% and 8.21%
same,Population Mitotic Cells (%),[4],56.82% and 61.9%
same,Population Normal (%),[4],100%
same,Population Pyknosed Nuclei (%),[4],9% and 13.29%
same,Population Tubulin-Different-Phenotype (%),[4],0.23% and 0.75%
same,Population Apoptotic (%),[5],43.75% and 67.74%
same,Population Fragmented Nuclei (%),[5],3.57% and 1.19%
same,Population Healthy Nuclei (%),[5],86.9% and 89.55%
same,Population Hoechst High Intensity Objects (%),[5],0%
same,Population Membrane Permeable-Phenotype (%),[5],0.29% and 1.67%
same,Population Mitochondria Different-Phenotype (%),[5],0.1% and 3%
same,Population Mitotic Cells (%),[5],56.25% and 32.26%
same,Population Normal (%),[5],100%
same,Population Pyknosed Nuclei (%),[5],9.52% and 9.25%
same,Population Tubulin-Different-Phenotype (%),[5],0.2% and 1%
same,Population Apoptotic (%),[6],34.57% and 41.18%
same,Population Fragmented Nuclei (%),[6],3.23% and 2.2%
same,Population Healthy Nuclei (%),[6],88.86% and 85.35%
same,Population Hoechst High Intensity Objects (%),[6],0%
same,Population Membrane Permeable-Phenotype (%),[6],0.55% and 1.72%
same,Population Mitochondria Different-Phenotype (%),[6],0.11% and 5.58%
same,Population Mitotic Cells (%),[6],65.43% and 58.82%
same,Population Normal (%),[6],100%
same,Population Pyknosed Nuclei (%),[6],7.92% and 12.45%
same,Population Tubulin-Different-Phenotype (%),[6],0.33% and 0%
COc1cc(NC(=O)CCN2CCC(OC(=O)Nc3ccccc3-c3ccccc3)CC2)c(Cl)cc1CNC[C@H](O)c1ccc(O)c2[nH]c(=O)ccc12 [BATEFENTEROL],Population Apoptotic (%),[1],68% and 85%
same,Population Fragmented Nuclei (%),[1],29% and 14%
same,Population Healthy Nuclei (%),[1],49% and 78%
same,Population Hoechst High Intensity Objects (%),[1],4% and 1%
same,Population Membrane Permeable-Phenotype (%),[1],5% and 9%
same,Population Mitochondria Different-Phenotype (%),[1],5% and 6%
same,Population Mitotic Cells (%),[1],31% and 14%
same,Population Normal (%),[1],95% and 98%
same,Population Pyknosed Nuclei (%),[1],21% and 7%
same,Population Tubulin-Different-Phenotype (%),[1],4% and 7%
same,Total Cell Count,[1],159 and 98
same,Population Apoptotic (%),[2],72% and 88%
same,Population Fragmented Nuclei (%),[2],37% and 18%
same,Population Healthy Nuclei (%),[2],44% and 59%
same,Population Hoechst High Intensity Objects (%),[2],6% and 7%
same,Population Membrane Permeable-Phenotype (%),[2],60% and 57%
same,Population Mitochondria Different-Phenotype (%),[2],67% and 95%
same,Population Mitotic Cells (%),[2],27% and 11%
same,Population Normal (%),[2],93% and 92%
same,Population Pyknosed Nuclei (%),[2],18% and 22%
same,Population Tubulin-Different-Phenotype (%),[2],75% and 97%
same,Total Cell Count,[2],196 and 82
same,Population Apoptotic (%),[3],74% and 100%
same,Population Fragmented Nuclei (%),[3],27% and 12%
same,Population Healthy Nuclei (%),[3],55% and 75%
same,Population Hoechst High Intensity Objects (%),[3],2% and 1%
same,Population Membrane Permeable-Phenotype (%),[3],9% and 5%
same,Population Mitochondria Different-Phenotype (%),[3],9% and 6%
same,Population Mitotic Cells (%),[3],25% and 0%
same,Population Normal (%),[3],97% and 98%
same,Population Pyknosed Nuclei (%),[3],17% and 11%
same,Population Tubulin-Different-Phenotype (%),[3],5% and 2%
same,Total Cell Count,[3],182 and 103
same,Population Apoptotic (%),[4],79% and 73%
same,Population Fragmented Nuclei (%),[4],38% and 29%
same,Population Healthy Nuclei (%),[4],38% and 42%
same,Population Hoechst High Intensity Objects (%),[4],4% and 9%
same,Population Membrane Permeable-Phenotype (%),[4],32% and 52%
same,Population Mitochondria Different-Phenotype (%),[4],59% and 91%
same,Population Mitotic Cells (%),[4],20% and 26%
same,Population Normal (%),[4],95% and 90%
same,Population Pyknosed Nuclei (%),[4],22% and 27%
same,Population Tubulin-Different-Phenotype (%),[4],44% and 91%
same,Total Cell Count,[4],199 and 93
same,Population Apoptotic (%),[5],82% and 85%
same,Population Fragmented Nuclei (%),[5],26% and 17%
same,Population Healthy Nuclei (%),[5],54% and 64%
same,Population Hoechst High Intensity Objects (%),[5],3% and 4%
same,Population Membrane Permeable-Phenotype (%),[5],3%
same,Population Mitochondria Different-Phenotype (%),[5],5% and 1%
same,Population Mitotic Cells (%),[5],17% and 14%
same,Population Normal (%),[5],96% and 95%
same,Population Pyknosed Nuclei (%),[5],19% and 17%
same,Population Tubulin-Different-Phenotype (%),[5],3% and 1%
same,Total Cell Count,[5],242 and 123
same,Population Apoptotic (%),[6],92% and 94%
same,Population Fragmented Nuclei (%),[6],41% and 29%
same,Population Healthy Nuclei (%),[6],39% and 32%
same,Population Hoechst High Intensity Objects (%),[6],6% and 10%
same,Population Membrane Permeable-Phenotype (%),[6],31% and 38%
same,Population Mitochondria Different-Phenotype (%),[6],43% and 70%
same,Population Mitotic Cells (%),[6],7% and 5%
same,Population Normal (%),[6],93% and 89%
same,Population Pyknosed Nuclei (%),[6],18% and 37%
same,Population Tubulin-Different-Phenotype (%),[6],23% and 48%
same,Total Cell Count,[6],221 and 105
